According to the EternaBench riboswitch data:

System: MS2 coat protein
Test: apparent Kd, MS2 coat protein; higher = weaker binding; RNA-MaP array
How it was run: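 Apparent Kd values come from the median of binding-curve fits to single clusters. To obtain them, designed RNAs transcribed on an Illumina sequencing chip from sequenced DNA templates were incubated at room temperature with fluorescently labeled MS2 coat protein at 1.5 nM to 3 μM, with or without input ligand, for 0.8–1.5 h at the lowest and 10–20 min at the highest concentrations. Designs measured on fewer than 10 clusters were excluded.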

[1] = designed as: OFF switch for flavin mononucleotide, no ligand
[2] = ligand present: flavin mononucleotide, designed as: OFF switch for flavin mononucleotide
[3] = designed as: ON switch for flavin mononucleotide, no ligand
[4] = ligand present: flavin mononucleotide, designed as: ON switch for flavin mononucleotide
[5] = designed as: OFF switch for tryptophan, no ligand
[6] = ligand present: tryptophan, designed as: OFF switch for tryptophan
[7] = designed as: OFF switch for theophylline, no ligand
[8] = ligand present: theophylline, designed as: OFF switch for theophylline

Sequence | apparent Kd [1] | apparent Kd [2] | apparent Kd [3] | apparent Kd [4] | also measured
UCCAUGUUAGGAUAUCGGCCACCUUCGACAAAAGUGUACUGCGAGAAGGAACAUGAGGAUCACCCAUGUCUGGG | 416 nM | 104 nM | – | – | –
UCGAGUAAGGAGAAGGACUAAUGGACUCACAAAGUAGGAUAUCCUGAACAUGAGGAUCACCCAUGUUGAUGUAACAUGUACUGG | – | – | 118 nM | 80.1 nM | –
UCGAUCAUGUAGAAGGCAUCAGAAACUGGGUGAUGAGGAUAUACGUUAAGACAUGAGGAUCACCCAUGUAAGCAUUGCAAACAC | – | – | 116 nM | 86.2 nM | –
UCUAAAAUCGGAGGAUAUUACGAAGACAUGAGGAUCACCCAUGUAGUGGAACACAUAAGUCGCUCUAAGAAGGCCGCAAUUGAC | 29.5 nM | 34.6 nM | – | – | –
UCUUUCUUUAAAGAACACAUGAGGAUCACCCAUGUUCAAGGGCAGGAUAUGAGUAUCUGUUCGGAUCAGAAGGGCCCAACAGGU | – | – | 36 nM | 29.5 nM | –
UGAAAACCGUCAUAAACAAACAUGAGGAUCACCCAUGUAGCUAAGGAUAUUGACAAACAAAGACUCAAGAAGGUAGAACCUACA | 7.99 nM | 7.26 nM | – | – | –
UGCCUAAAGUCGGCCGCCACUGAUGGUAUCCUCUCCUCGAGGUCACACAUGAGGAUCACCCAUGUCAGGACCGGGACUAGUGAGA | – | – | – | – | apparent Kd [5]: 7.89 nM; apparent Kd [6]: 10.4 nM
UGCGGACAUGAGGAUCACCCAUGUGCGGAUACCAGCAGCCGGCUCUGCCCUUGGCAGCCGCUACCCUUGCACGUUUAACGAUCCA | – | – | – | – | apparent Kd (designed as: ON switch for theophylline, no ligand): 37.8 nM; apparent Kd (ligand present: theophylline, designed as: ON switch for theophylline): 36.7 nM
UGGUUUGUCCAUACAUGAGGAUCACCCAUGUAACACUGGCCCAGAAGGCGAAAAUGGCAGCCAGUCGAGGAUAUGGGCUGUAUG | – | – | 59.7 nM | 26.6 nM | –
UGUAUAGCGGCAGGAUAUGAGAGUGUAGGUGCUUCAGAAGGGCCAUGUGACGCUUUAAAUGGGACACAUGAGGAUCACCCAUGU | 18 nM | 13.5 nM | – | – | –
UGUCGCAGGUUAGAUACCAGCGAGGCGCGGGUAAAUGUUCACAUGAGGAUCACCCAUGUUCGCCCUUGGCAGCUAGUAGGCAUAA | – | – | – | – | apparent Kd [7]: 24.2 nM; apparent Kd [8]: 100 nM
UUAGCACAUGAGGAUCACCCAUGUCAGGAUAUACGGAAUGUCCUCUACAGGGCGCGCUGUAGAAGGGACCGGGC | 9.53 nM | 9.76 nM | – | – | –
UUAUAGGAAGGAUAUACAUGAGGAUCACCCAUGUUCAAACCAACGCACUAUCAUAAAUGUAGAAGGACCAACCC | 11.9 nM | 10.1 nM | – | – | –
UUAUAUCUUUAGGAUAUGCUGUGUCGGCAACUAGCAGAAGGAAAGACAUGAGGAUCACCCAUGUUGGUGCGUUC | 58.8 nM | 249 nM | – | – | –
UUCAUUUAGGAGGAUAUUUAGGCAUGAGGGCUAAAAGAAGGCCUAACAUGAGGAUCACCCAUGUUUGGACUAGA | 5.51 nM | 7.4 nM | – | – | –
UUCGUCGGACACACACAUGAGGAUCACCCAUGUAUCUCAAUCAGAAGGGUAUCACCGGAUAGGGUACAGGAUAUGACUACUAUA | – | – | 43 nM | 22.3 nM | –
UUGAUCUCGUAGAAGGGAGAGAUUGAGGGCUUCUCAGGAUAUACGAAUCCUCUGUGGCUAUGUUACAUGAGGAUCACCCAUGUC | 791 nM | 355 nM | – | – | –
UUGCAGGCAGGAUAUACGGUAUAUAACAUGAGGAUCACCCAUGUUCUUCACGAUCCCUGCGUAGAAGGGCCACAUU | 4.96 nM | 5.25 nM | – | – | –
UUGCUCCAUCAGAAGGUCUACGCACAUGAGGAUCACCCAUGUUCUGGAAUCAUCUUGUGUGCCAAGAAGGAUAUGACUUCAAGU | 545 nM | 363 nM | – | – | –
UUGGUUGCAUAGAAGGUGAGAUAGGAUCUACAUGAGGAUCACCCAUGUGUUAUCCCAAUUAGAAUCAAGGAUAUAUUGGCUUAU | – | – | 19.1 nM | 15.7 nM | –
UUGGUUGGGAAAACGAUUUGCACAUGAGGAUCACCCAUGUCGAAGGAUAUGUGGCGCUGUUUGCGACAGAAGGUCGACCUCGCC | – | – | 15.5 nM | 14.9 nM | –
UUGUUCAGCCUAGGAUAUGGGCAAACAUGAGGAUCACCCAUGUUGAGGCUACCACAAAGCCUGCACCAGAAGGAGGCCUAUACG | – | – | 9.27 nM | 5.71 nM | –
UUUAGUAUCUUAGAUACCAGUUUUGGGUGCUGAACGUCUCACAUGAGGAUCACCCAUGUAAACCCUUGGCAGCUACAUACGUAAA | – | – | – | – | apparent Kd [7]: 45.5 nM; apparent Kd [8]: 136 nM
UUUAGUCAAUCGGCCGCCACUGACAUGAGGAUCACCCAUGUAGGUAAGGAUCAACCUCGAAAGUACAGGACCGGGAUUCGCCUCU | – | – | – | – | apparent Kd [5]: 53.3 nM; apparent Kd [6]: 84 nM
UUUAUAAUCGUAAGGAUAUCCGCGUUAGUCCACCCGGAGAAGGUACAUGAGGAUCACCCAUGUGAACUAUGGGU | 24.4 nM | 28.5 nM | – | – | –
UUUAUUCUCUAUACAUGAGGAUCACCCAUGUCAAUGAUGUGCAGAAGGUGGUUCGGCUGUGACUCCAAGGAUAUGCAGAGAAUU | – | – | 513 nM | 115 nM | –
